Published values of several laboratories.
Target: Interleukin-1 receptor-associated kinase 1 (IRAK1, Homo sapiens, UniProt P51617)

FC(F)(F)Oc1cccc(-c2cnc3ccc(-c4ccncc4)nn23)c1  remaining binding (cell-free assay; competition with immobilised ligand; 5 µM): 10%
COc1ncc2cc3ccccc3nc2c1C#N  remaining binding (cell-free assay; competition with immobilised ligand; 5 µM): 92%
CCC(=O)N[C@@H]1CC[C@H](C(=O)N(C)c2ccc(-c3nc4ccccc4o3)cc2)C1  remaining binding (cell-free assay; competition with immobilised ligand; 1 µM): 100%
COc1cnc(Nc2cccc(S(N)(=O)=O)c2)nc1N1CCN(c2ccccc2)C(=O)C1  remaining binding (binding; competition with immobilised ligand; 1 µM): 55%
Cc1c(NC(=O)c2cc(C(N)=O)nc3cc(F)ccc23)c(C(F)(F)F)nn1Cc1ccc(C#N)cc1  remaining binding (cell-free assay; competition with immobilised ligand; 1 µM): 70%
O=C(c1ccc(Nc2ncc(Cl)c(-c3cc4ccccc4s3)n2)cc1)N1CCC(N2CCCC2)CC1  remaining binding (binding; competition with immobilised ligand; 1 µM): 0%
CCCOc1ccc([C@H]2[C@H](C(=O)O)[C@@H](c3ccc4c(c3)OCO4)CN2CC(=O)Nc2c(CC)cccc2CC)cc1  remaining binding (cell-free assay; competition with immobilised ligand; 1 µM): 67%
O=C(NCC1CCOCC1)c1n[nH]cc1NC(=O)c1c(F)cccc1F  remaining binding (binding; competition with immobilised ligand; 1 µM): 98%
CN(C)c1nccc(-c2cnc3ncccn23)n1  remaining binding (binding; 1 µM): 65%
Cc1cnc(Nc2ccc(C(=O)N3CCC(N4CCCC4)CC3)cc2)nc1-c1cc2ccccc2s1  remaining binding (binding; competition with immobilised ligand; 1 µM): 0%
O=S(=O)(NC1CCC(c2cc(F)ccc2F)(S(=O)(=O)c2ccc(Cl)cc2)CC1)C(F)(F)F (stereo not drawn)  remaining binding (cell-free assay; competition with immobilised ligand; 1 µM): 93%
c1cnn2ncc(-c3ccnc(N4CCC45COC5)n3)c2c1  remaining binding (binding; 1 µM): 76%
c1cncc(-c2cccc(Nc3nccc(NC4CCCCC4)n3)c2)c1  remaining binding (binding; competition with immobilised ligand; 10 µM): 9.9%
C[C@H]1CCN(c2nccc(-c3cnn4ncccc34)n2)C1  remaining binding (binding; 1 µM): 100%
O=C(NCCCN1CCOCC1)c1ccc(Nc2ncc(Cl)c(-c3ccc(Cl)s3)n2)cc1  remaining binding (binding; competition with immobilised ligand; 1 µM): 0.15%
N[C@@H]1CCN(c2nccc(-c3cnn4ncccc34)n2)C1  remaining binding (binding; 1 µM): 100%
COc1ccc2cc(OCC3(C(=O)O)CN(C(=O)c4ccc(F)cc4)C3)ccc2c1  remaining binding (cell-free assay; competition with immobilised ligand; 1 µM): 100%
Cc1cnn2ncc(-c3ccnc(N(C)C)n3)c2c1  remaining binding (binding; 1 µM): 100%
Nc1ncc2c(n1)-c1c([nH]c3ccc(C#CC4CC4)cc13)CCCC2  remaining binding (binding; competition with immobilised ligand; 1 µM): 96%
CN(C)c1ncc(F)c(-c2cnn3ncccc23)n1  remaining binding (binding; 1 µM): 66%
Cc1c(NC(=O)c2cc(C(N)=O)nc3cc(F)ccc23)c(C(F)(F)F)nn1Cc1ccc(C(C)(C)C)cc1  remaining binding (cell-free assay; competition with immobilised ligand; 1 µM): 100%
